High-throughput results (PubChem)
Yeast life ext – extends the lifespan of yeast; S. cerevisiae growth with nicotinamide, OD615; deaD strain in restrictive glucose medium; inhibition of the nicotinamide effect, % at 10 µM; 0.68% of 130,000 active; AID 775;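 active = inhibition above a set limit, placed 3 SD over the median of all compounds, cut at about 26% in these data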;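 note: 0% = nicotinamide-treated wells and 100% = cells grown without nicotinamide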
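Measured by: optical density (absorbance) at 615 nm; System: modified budding yeast, DeaD strain; Medium: restrictive CSMM-D dextrose medium; Timing: 4 h preincubation then 48 h treatment at 30 °C.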
BB579 growth dn – yeast BB579 growth reduction in restrictive medium. S. cerevisiae BB579 growth, OD615, 48 h. inhibition, % at 10 µM. 0.51% of 140,000 active. AID 804;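 active = inhibition above a set limit, 3 SD over the mean compound inhibition, cut at about 44% in these data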
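Test system: DeaD yeast strain BB579 / Buffer or medium: restrictive glucose-based CSMM-D medium / Doses: single 10 µM dose / Schedule: 4 h cell preincubation, 48 h compound exposure, 30 °C humidified / Technique: culture absorbance at 615 nm / Controls: amphotericin B positive control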
Measles CPE – protection of cells from measles virus | Measles virus-infected cells, CPE protection, absorbance | protection (pct of control), % at 4 µM | 1.5% of 140,000 active | AID 841; in the data active = protection mostly above about 24%, no sharp cut-off; inactive = mostly below about 26%
RAM network inh – yeast RAM network inhibition; S. cerevisiae dse1pr::URA3 reporter, 5-FOA growth OD615, 2 d; analog-sensitive cbk1-as2 kinase mutant strain; inhibition, % at 50 µM; 1.8% of 190,000 active; AID 868;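 active = inhibition above a set limit, 3 SD over mean compound inhibition, cut at about 8.4% in these data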;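 note: 0% = DMSO-only wells with no growth and 100% = 10 µM 1-NA-PP1 full growth; inhibition rescues growth on 5-FOA so higher OD means more RAM inhibition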
* marks the source's active call; other numbers are inactive results; nt = not tested or not shown. Shown are actives, neighbours in structure and some others; about 3.8% of the full set was active somewhere.

SMILES | Yeast life ext | BB579 growth dn | Measles CPE | RAM network inh
O=C(/C(=C/O)N=Nc1ccc(Cl)cc1)c1ccncc1 | 77* | -31 | 6 | 0
Cc1ccc(-n2nc(C)c3cc(C(=O)O)sc32)cc1 | -14 | 18 | 13 | -1
Cc1cc(O)c(/C=N/Nc2ccc(Cl)cc2)c(=O)o1 | -28 | 97* | 1 | 2
COc1cccc(C2NC(C)(C(=O)O)C3C(=O)N(C(C)C)C(=O)C23)c1O (stereo not drawn) | -11 | -63 | 29* | 1
C=CCNC(=S)N(CC=C)C1CCS(=O)(=O)C1 (stereo not drawn) | 2 | -6 | 4 | 0
O=C1c2ccccc2NC(c2ccc(-c3ccc(Br)cc3)o2)N1O (stereo not drawn) | -3 | 94* | nt | -1
CCOC(=O)C1C(=O)NC(SCC(=O)OC)=C(C#N)C1c1ccccc1OCC (stereo not drawn) | -3 | -30 | 11 | 1
CCOc1ccccc1NC(=O)C1CCCCN1S(=O)(=O)c1ccc(F)cc1 (stereo not drawn) | -10 | 2 | 6 | 2
Cc1cc(Cl)ccc1OCC(=O)NNC(=O)c1cnccn1 | nt | nt | nt | 0
Cc1cc(C)c(S(=O)(=O)N2CCCCC2C(=O)O)c(C)c1 (stereo not drawn) | nt | nt | nt | 0
Cc1cc(NS(=O)(=O)c2ccc(NC(=O)C(C)Oc3ccc4c(C)cc(=O)oc4c3)cc2)no1 (stereo not drawn) | 17 | -40 | 5 | 10*
O=C(c1ccc(COc2c(F)c(F)cc(F)c2F)o1)N1CCN(c2ccccc2)CC1 | nt | -18 | 15 | 11*
O=C1OCCC1Sc1nnc(-c2ccco2)n1-c1ccccc1 (stereo not drawn) | nt | nt | nt | -1
CCCC(=O)Nc1cccc(-c2nc3ccccc3c(=O)o2)c1 | nt | nt | nt | 1
Cc1cccc(COCC(Cc2ccccc2)N2CCN(C(=O)c3cc(Cl)cc(Cl)c3)CCC2=O)c1 (stereo not drawn) | 12 | -46 | 1 | 11*
Cc1cc(C(=O)NCC(c2ccco2)N(C)C)no1 (stereo not drawn) | -12 | -1 | 66* | 2
CN(C)C(=O)COC(=O)c1ccccc1NC(=O)c1ccco1 | nt | nt | nt | 1
CC(C)(C)c1[nH]nc2c1C(c1cccnc1)C(C#N)=C(N)O2 (stereo not drawn) | -18 | 1 | 8 | 0
O=C(CN1CCCCC1)N/N=C/c1cc2ccccc2nc1Cl | nt | nt | nt | -1
O=C(CN1C(=O)c2cccc3cccc(c23)C1=O)NCCN1CCOCC1 | nt | nt | nt | 2
COc1ccc(-n2ccnc2SCC(=O)NO)cc1 | nt | nt | nt | 2
COc1ccc(COc2cc(-c3cccc(OC)c3)nc3ccc(NC(=O)c4ccc(C)cc4)cc23)cc1 | 3 | -39 | 24 | 8.6*
C=CCn1c(COc2ccc(OC)cc2)nnc1SCn1nnc2ccccc2c1=O | 1 | -29 | 8 | 2
CC(=O)N1c2ccccc2C2(O)N=C(C)SC12 (stereo not drawn) | 4 | 62* | 35 | 0
O=Nc1c2nc3ccccc3n(O)c-2c2ccccc12 | -6 | 64* | 17 | 6
SMILES | Yeast life ext | BB579 growth dn | Measles CPE | RAM network inh
Cc1cccc(OCCn2cc(/C=N/NC(=O)c3ccncc3)c3ccccc32)c1 | -8 | 54* | 1 | 0
C1=CCC(/C=N/n2cnnc2)CC1 (stereo not drawn) | 10 | -17 | 31* | 0
CCOC(=O)c1cnc(-c2ccccc2)nc1Oc1ccc(Cl)c(Cl)c1 | -6 | -9 | 16 | 5
Cc1cc(C)n2nc(C(=O)Nc3ccc4c(c3)CCC4)nc2n1 | nt | nt | nt | 2
COc1ccc(C(=O)C2CCCN(Cc3c[nH]c4ccccc34)C2)c(OC)c1 (stereo not drawn) | nt | nt | nt | 1
O=C(Nc1ccc(Cl)cc1)Nc1ccccc1C(=O)NCc1ccco1 | -9 | -37 | 38* | 1
O=c1c2cc(N3CCOCC3)ccc2[nH]c(=S)n1CCc1ccccc1 | nt | nt | nt | 7
COc1cc(OC)cc(-n2nnnc2SCC(=O)N2CCCc3ccccc32)c1 | -33 | -22 | 9 | 8.9*
COc1ccc([N+](=O)[O-])cc1NC(=O)C(C)Sc1ccc(C)cc1 (stereo not drawn) | -6 | 1 | 4 | 9.2*
CCC1(c2ccc(F)cc2)NC(=O)N(CC(=O)c2ccc[nH]2)C1=O (stereo not drawn) | -10 | -48 | 30* | 1
Cc1cccc(C)c1OCCn1nc(C(=O)O)c2ccccc2c1=O | -3 | -14 | 3 | 10*
Cc1ccc2nsnc2c1S(=O)(=O)NCc1cccnc1 | -17 | 0 | 39* | 3
CCOC(=O)CCSc1nc(-c2ccc3c(c2)OCO3)cc(C(F)(F)F)c1C#N | 7 | -83 | 6 | 11*
C=CCn1c2ccccc2n2nc(C)c(=O)nc12 | nt | -32 | 38* | 0
Cc1ccc(/C=N/NC(=O)CNC(=O)c2cccc([N+](=O)[O-])c2C)o1 | nt | nt | nt | 0
O=C1Nc2ccccc2N(O)N1c1cc(-c2cccc(Cl)c2)no1 | -8 | -2 | 33* | 0
CN(C[C@H](Cc1ccccc1)N(C[C@H](c1ccccc1)N(CCc1ccccc1)N=O)N=O)N=O | nt | nt | nt | 8.8*
CN(C)c1ccc([C@@H]2[C@@H]([N+](=O)[O-])[C@H]3C=Cc4ccccc4N3[C@H]2C(=O)c2ccc(Cl)cc2)cc1 | 32* | -9 | 6 | 2
O=C(O)c1cccc(NC(=S)NC(=O)c2ccc(-c3ccccc3)cc2)c1 | nt | nt | nt | 5
CC(C)CCn1c(SCC(=O)N2CC(=O)Nc3ccccc32)nc2scc(-c3cccs3)c2c1=O | -9 | -33 | 6 | 0
Cc1cc(Br)ccc1NC(=O)CCSc1ccccc1 | -9 | -32 | 13 | 3
CC(NC(=O)c1cc(COc2c(F)cccc2F)on1)c1cnn(-c2ccccc2)c1 (stereo not drawn) | nt | nt | nt | 4
COc1ccc(C2CC(c3ccccc3OC(C)=O)=NN2C(=O)/C=C/c2ccccc2)cc1OC (stereo not drawn) | 2 | -40 | 24 | 8.5*
O=C1CC(=O)N(c2ccccc2)c2ccccc21 | 0 | -33 | 6 | 2
O=C1CCN1C1(C(=O)NC2CCCCC2)CCCC1 | 8 | -29 | 15 | 2
SMILES | Yeast life ext | BB579 growth dn | Measles CPE | RAM network inh
Cc1nc2ccccc2c(=O)n1NC(=O)C1CC1 | nt | nt | nt | 2
Cc1ccc(OCC(=O)N/N=C/c2ccco2)cc1 | -12 | -4 | 16 | 1
CC1=C(C(=O)Nc2ccccc2C)C(c2cccs2)NC(=S)N1 (stereo not drawn) | 6 | -27 | 12 | 4
CC(NS(C)(=O)=O)C(c1cccs1)N1CCN(Cc2ccccc2)CC1 (stereo not drawn) | -9 | -38 | 31* | 2
Cc1cc2ccccc2n1CCNC(=O)C(C)Oc1ccccc1 (stereo not drawn) | -12 | -22 | 5 | 8.7*
CCN(CC)C(=O)N1c2ccccc2C=Cc2ccccc21 | -1 | -31 | 57* | 1
O=C1C2CC=C(Cl)CC2C(=O)N1CCC[n+]1cccc2ccccc21 (stereo not drawn) | 5 | -22 | 24 | 3
Cc1ccc(C(=O)Nc2ccccc2SCC2CSc3nc4ccccc4c(=O)n32)cc1 (stereo not drawn) | -19 | -18 | 63* | 0
CCCCn1c(=O)c(C(=O)OCC)c(O)c2ccccc21 | 32 | -5 | 10 | -2
COC(=O)C1=C(C)NC(=O)C1(NC(=O)CN1CCCC1=O)C(F)(F)F (stereo not drawn) | -4 | -28 | 41* | -1
Cc1noc(C)c1COc1cccc(C(=O)OCCOc2ccc(F)cc2)c1 | -8 | -17 | 4 | 8.7*
Cc1ccc(NC(=S)N2CCN(S(=O)(=O)c3c(F)cccc3F)CC2)cc1C | nt | nt | nt | 3
